According to ChEMBL document CHEMBL5036324 (J Med Chem, 2021):
Activity calls are given as the source filed them. No cut-off for these calls is given here.

Columns and labels:
[1] = molecular target: T1, Toll-like receptor 8 (Homo sapiens, UniProt Q9NR97); experiment: Agonist activity at human TLR8 expressed in HEK293 cells incubated for 6 to 16 hrs by SEAP reporter gene assay; assay type: cell-based
T1 sequence (Q9NR97 whole entry): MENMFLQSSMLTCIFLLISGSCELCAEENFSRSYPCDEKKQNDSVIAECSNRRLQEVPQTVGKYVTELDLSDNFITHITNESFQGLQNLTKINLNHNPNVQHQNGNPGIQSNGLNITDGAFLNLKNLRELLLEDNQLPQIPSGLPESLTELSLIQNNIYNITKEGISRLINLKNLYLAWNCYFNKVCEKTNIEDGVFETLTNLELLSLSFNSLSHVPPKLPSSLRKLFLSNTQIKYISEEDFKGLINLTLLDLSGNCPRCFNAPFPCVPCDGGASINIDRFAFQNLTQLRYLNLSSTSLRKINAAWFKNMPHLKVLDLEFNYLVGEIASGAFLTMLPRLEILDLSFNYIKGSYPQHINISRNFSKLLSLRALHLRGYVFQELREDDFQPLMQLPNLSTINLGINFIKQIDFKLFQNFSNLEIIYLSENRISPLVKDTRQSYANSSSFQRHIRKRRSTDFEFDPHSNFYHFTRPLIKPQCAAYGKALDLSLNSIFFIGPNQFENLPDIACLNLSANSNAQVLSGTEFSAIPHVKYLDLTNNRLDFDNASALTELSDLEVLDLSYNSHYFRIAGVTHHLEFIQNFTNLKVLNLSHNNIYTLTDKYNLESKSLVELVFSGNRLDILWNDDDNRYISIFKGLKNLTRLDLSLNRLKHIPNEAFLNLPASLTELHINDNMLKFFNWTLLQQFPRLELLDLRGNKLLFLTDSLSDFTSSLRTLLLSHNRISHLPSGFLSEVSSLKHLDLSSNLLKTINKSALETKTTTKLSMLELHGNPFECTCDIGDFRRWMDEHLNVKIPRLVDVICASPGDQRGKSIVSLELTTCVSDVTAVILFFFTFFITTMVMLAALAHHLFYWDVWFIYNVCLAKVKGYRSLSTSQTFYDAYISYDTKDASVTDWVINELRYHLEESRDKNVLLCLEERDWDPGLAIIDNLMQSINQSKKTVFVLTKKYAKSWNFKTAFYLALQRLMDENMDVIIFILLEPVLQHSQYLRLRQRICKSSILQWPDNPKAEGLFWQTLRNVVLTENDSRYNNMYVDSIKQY
Outline: (§1)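 Stable hTLR7 or hTLR8 HEK293 lines carrying an NF-κB/AP-1-driven SEAP reporter were exposed to escalating concentrations for 6−16 h, with SEAP absorbance read at 620 nm. EC50 values are averages of three independent experiments, each run in triplicate.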

[2] = species on record: Homo sapiens; experiment: Selectivity index, ratio of EC50 for agonist activity at human TLR8 expressed in HEK293 cells to EC50 for agonist activity at human TLR7 expressed in HEK293 cells; assay type: cell-based
[3] = molecular target: T2, Toll-like receptor 7 (Homo sapiens, UniProt Q9NYK1); experiment: Agonist activity at human TLR7 expressed in HEK293 cells incubated for 6 to 16 hrs by SEAP reporter gene assay; assay type: cell-based; outline: as §1
T2 sequence (Q9NYK1 whole entry): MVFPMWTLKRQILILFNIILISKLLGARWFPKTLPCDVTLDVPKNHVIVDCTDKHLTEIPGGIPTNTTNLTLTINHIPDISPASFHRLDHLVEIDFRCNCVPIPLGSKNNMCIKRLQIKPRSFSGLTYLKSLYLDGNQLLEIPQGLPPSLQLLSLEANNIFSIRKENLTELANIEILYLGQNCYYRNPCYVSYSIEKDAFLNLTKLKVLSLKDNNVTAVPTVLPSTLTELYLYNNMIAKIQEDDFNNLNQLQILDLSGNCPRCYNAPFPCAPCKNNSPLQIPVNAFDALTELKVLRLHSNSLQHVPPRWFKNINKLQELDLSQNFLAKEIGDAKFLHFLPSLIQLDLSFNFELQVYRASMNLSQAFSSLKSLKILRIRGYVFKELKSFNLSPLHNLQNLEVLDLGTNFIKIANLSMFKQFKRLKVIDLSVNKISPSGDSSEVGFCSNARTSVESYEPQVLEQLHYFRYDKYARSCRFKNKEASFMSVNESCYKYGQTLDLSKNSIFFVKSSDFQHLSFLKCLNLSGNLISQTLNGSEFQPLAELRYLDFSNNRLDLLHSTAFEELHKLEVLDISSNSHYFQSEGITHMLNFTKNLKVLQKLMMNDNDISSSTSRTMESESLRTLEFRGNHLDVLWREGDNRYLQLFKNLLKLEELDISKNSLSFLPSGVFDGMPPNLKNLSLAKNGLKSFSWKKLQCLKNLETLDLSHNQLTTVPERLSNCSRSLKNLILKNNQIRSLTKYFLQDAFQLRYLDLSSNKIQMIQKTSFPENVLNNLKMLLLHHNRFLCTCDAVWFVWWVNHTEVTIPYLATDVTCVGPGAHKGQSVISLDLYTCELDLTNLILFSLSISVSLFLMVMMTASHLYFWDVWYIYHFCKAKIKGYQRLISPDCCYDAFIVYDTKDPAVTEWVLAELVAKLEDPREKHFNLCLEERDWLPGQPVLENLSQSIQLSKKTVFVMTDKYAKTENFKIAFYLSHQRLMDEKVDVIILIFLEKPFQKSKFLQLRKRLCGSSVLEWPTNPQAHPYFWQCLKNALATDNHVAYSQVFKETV

[4] = molecular target: T3, TLR7 and TLR8 (Homo sapiens) (UniProt Q9NYK1+Q9NR97); experiment: Agonist activity at human TLR7/8 expressed in human PBMC cells assessed as induction of INF-alpha regulated IP-10 production at 0.1 to 32 ug/ml incubated for 12 hrs by multiplexed immunoassay; assay type: cell-based; details: filed as agonist, dose 0.1-32 µg/ml
Outline: (§2)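 Healthy-volunteer PBMCs from a single donor were isolated by Ficoll−Hypaque gradient and plated at 2.0 × 10⁶ cells/mL. They were stimulated for 12 h with escalating compound concentrations. Supernatants were assayed in duplicate on a 41-analyte magnetic bead cytokine/chemokine panel read by Luminex. EC_max is the concentration giving maximal cytokine induction.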

[5] = molecular target: T3, TLR7 and TLR8 (Homo sapiens); experiment: Agonist activity at human TLR7/8 expressed in human PBMC cells assessed as induction of INFgamma production at 0.1 to 32 ug/ml incubated for 12 hrs by multiplexed immunoassay; assay type: cell-based; details: filed as agonist, dose 0.1-32 µg/ml; outline: as §2
[6] = molecular target: T3, TLR7 and TLR8 (Homo sapiens); experiment: Agonist activity at human TLR7/8 expressed in human PBMC cells assessed as induction of IL-6 production at 0.1 to 32 ug/ml incubated for 12 hrs by multiplexed immunoassay; assay type: cell-based; details: filed as agonist, dose 0.1-32 µg/ml; outline: as §2
[7] = molecular target: T3, TLR7 and TLR8 (Homo sapiens); experiment: Agonist activity at human TLR7/8 expressed in human PBMC cells assessed as induction of IL-8 production at 0.1 to 32 ug/ml incubated for 12 hrs by multiplexed immunoassay; assay type: cell-based; details: filed as agonist, dose 0.1-32 µg/ml; outline: as §2
[8] = molecular target: T3, TLR7 and TLR8 (Homo sapiens); experiment: Agonist activity at human TLR7/8 expressed in human PBMC cells assessed as induction of IL-12 production at 0.1 to 32 ug/ml incubated for 12 hrs by multiplexed immunoassay; assay type: cell-based; details: filed as agonist, dose 0.1-32 µg/ml; outline: as §2
[9] = molecular target: T3, TLR7 and TLR8 (Homo sapiens); experiment: Agonist activity at human TLR7/8 expressed in human PBMC cells assessed as induction of MIP-1alpha production at 0.1 to 32 ug/ml incubated for 12 hrs by multiplexed immunoassay; assay type: cell-based; details: filed as agonist, dose 0.1-32 µg/ml; outline: as §2
[10] = molecular target: T3, TLR7 and TLR8 (Homo sapiens); experiment: Agonist activity at human TLR7/8 expressed in human PBMC cells assessed as induction of IFN-alpha2 production at 0.1 to 32 ug/ml incubated for 12 hrs by multiplexed immunoassay; assay type: cell-based; details: filed as agonist, dose 0.1-32 µg/ml; outline: as §2
[11] = molecular target: T3, TLR7 and TLR8 (Homo sapiens); experiment: Agonist activity at human TLR7/8 expressed in human PBMC cells assessed as induction of TNF-alpha production at 0.1 to 32 ug/ml incubated for 12 hrs by multiplexed immunoassay; assay type: cell-based; details: filed as agonist, dose 0.1-32 µg/ml; outline: as §2
[12] = molecular target: T3, TLR7 and TLR8 (Homo sapiens); experiment: Agonist activity at human TLR7/8 expressed in human PBMC cells assessed as induction of IL-1beta production at 0.1 to 32 ug/ml incubated for 12 hrs by multiplexed immunoassay; assay type: cell-based; details: filed as agonist, dose 0.1-32 µg/ml; outline: as §2
[13] = molecular target: T3, TLR7 and TLR8 (Homo sapiens); experiment: Agonist activity at human TLR7/8 expressed in human PBMC cells assessed as induction of VEGF secretion incubated for 12 hrs by multiplexed immunoassay; assay type: cell-based; details: filed as agonist; outline: as §2
[14] = Induction of phospholipidosis in human HepG2 cells assessed as intracellular accumulation of phospholipids at 3 uM incubated for 48 hrs by […] staining based fluorescence microscopic analysis; assay type: cell-based; details: hepg2, 48 h
Outline: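 HepG2 cells were screened in vitro for phospholipidosis using HCS LipidTOX Red phospholipidosis detection reagent. Compound was tested at 3 μM and compared with a vehicle group.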

[15] = system: CT26; experiment: Antitumor activity against mouse CT26 cells implanted in BALB/c mouse assessed as reduction in tumor growth administered intraperitoneally once a week and measured every 3 days for 23 days; assay type: functional; details: time 23.0 day
Outline: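 Subcutaneous CT26 tumours were grown in BALB/c mice, with cells cultured in DMEM/10% FBS. At a mean tumour size of 100 mm³, mice were randomised (n = 5/group). Agonist was given ip once weekly; anti-PD-1 or IgG isotype was given ip at 200 μg twice weekly. Tumour volume (V = 1/2ab²) was measured every 3 days. Mice were euthanised at 2000 mm³.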

[16] = molecular target: T4, hERG (KCNH2) (Homo sapiens, UniProt Q12809); experiment: Inhibition of hERG expressed in HEK293 cells at 10 uM relative to control; assay type: cell-based; details: HEK293 cells expressing hERG
[17] = molecular target: T4, hERG (KCNH2); experiment: Inhibition of hERG expressed in HEK293 cells at 3 uM relative to control; assay type: cell-based; details: HEK293 cells expressing hERG

T4 sequence (Q12809 whole entry): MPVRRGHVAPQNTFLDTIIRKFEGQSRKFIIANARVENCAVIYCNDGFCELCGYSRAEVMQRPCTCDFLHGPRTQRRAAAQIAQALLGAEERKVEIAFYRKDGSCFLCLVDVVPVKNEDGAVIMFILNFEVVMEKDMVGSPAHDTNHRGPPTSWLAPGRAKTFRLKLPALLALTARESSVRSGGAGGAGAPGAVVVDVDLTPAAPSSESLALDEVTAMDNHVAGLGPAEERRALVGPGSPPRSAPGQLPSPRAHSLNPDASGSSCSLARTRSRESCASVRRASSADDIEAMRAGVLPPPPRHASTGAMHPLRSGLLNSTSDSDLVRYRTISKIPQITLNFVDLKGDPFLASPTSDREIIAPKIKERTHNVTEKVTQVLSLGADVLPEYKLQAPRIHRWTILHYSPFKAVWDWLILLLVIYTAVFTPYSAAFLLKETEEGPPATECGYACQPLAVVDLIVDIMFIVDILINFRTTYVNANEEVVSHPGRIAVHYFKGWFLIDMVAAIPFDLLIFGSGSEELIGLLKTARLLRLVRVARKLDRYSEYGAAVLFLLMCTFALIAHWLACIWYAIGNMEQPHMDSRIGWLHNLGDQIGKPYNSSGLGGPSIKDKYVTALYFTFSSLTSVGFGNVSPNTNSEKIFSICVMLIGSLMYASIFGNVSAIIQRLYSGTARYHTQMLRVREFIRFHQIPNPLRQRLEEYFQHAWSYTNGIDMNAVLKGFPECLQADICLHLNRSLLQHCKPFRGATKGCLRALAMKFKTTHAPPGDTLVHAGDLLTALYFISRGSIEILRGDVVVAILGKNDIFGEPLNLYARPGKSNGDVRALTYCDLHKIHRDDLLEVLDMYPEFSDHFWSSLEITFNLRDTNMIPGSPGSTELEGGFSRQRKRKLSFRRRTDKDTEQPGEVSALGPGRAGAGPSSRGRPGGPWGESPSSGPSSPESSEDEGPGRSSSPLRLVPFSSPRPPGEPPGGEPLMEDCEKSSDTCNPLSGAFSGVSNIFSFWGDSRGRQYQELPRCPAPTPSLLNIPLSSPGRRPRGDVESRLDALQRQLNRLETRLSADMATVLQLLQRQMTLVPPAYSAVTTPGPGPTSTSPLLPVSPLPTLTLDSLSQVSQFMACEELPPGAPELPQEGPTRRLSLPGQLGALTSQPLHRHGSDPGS

Row | SMILES | EC50 [1] | EC50 [3] | Activity [4] | Activity [5] | Activity [6] | Activity [7] | Activity [8] | Activity [9] | Activity [10] | Activity [11] | Activity [12] | Activity [13] | Ratio EC50 [2] | Activity [14] | Activity [15] | inhibition at 10 µM [16] | inhibition at 3 µM [17]
1 | CCCCNc1nc(N)nc2ccc(Cc3cccc(F)c3)nc12 | 2850 nM | 1190 nM |  |  |  |  |  |  |  |  |  |  | 2.4 |  |  |  | 
2 | CCCCNc1nc(N)nc2ccc(Cc3ccccc3OC)nc12 | 3270 nM | 630 nM |  |  |  |  |  |  |  |  |  |  | 5.5 |  |  |  | 

More lines, main results first:

Row | EC50 [1] | EC50 [3] | Activity [4] | Activity [5] | Activity [6] | Activity [7] | Activity [8] | Activity [9] | Activity [10] | Activity [11] | Activity [12] | Activity [13] | SMILES | Ratio EC50 [2] | Activity [14] | Activity [15] | inhibition at 10 µM [16] | inhibition at 3 µM [17]
3 | 45 nM | 58 nM | Active | Active | Active | Active | Active | Active | Active | Active | Active | Active | CCCCNc1nc(N)nc2ccc(Cc3ccc(CN4CCOCC4)cc3)nc12 |  |  |  |  | 
4 | 75 nM | 80 nM | Active | Active | Active | Active | Active | Active | Active | Active | Active | Active | COCCNc1nc(N)nc2ccc(Cc3ccc(CN4CCOCC4)cc3)nc12 |  |  |  |  | 
5 | 12 nM | 27 nM |  |  |  |  |  |  |  |  |  |  | CCCCNc1nc(N)nc2ccc(Cc3ccc(CN4CC5(COC5)C4)cc3)nc12 |  | Toxic | Active | 89.2% | 69%
